Experimental data pooled from the literature.
Compare with care: the assays were run in different laboratories.
Target: Protein kinase C iota type (PRKCI, Homo sapiens, UniProt P41743)
Sequence (P41743 1-596, as in one of the studies): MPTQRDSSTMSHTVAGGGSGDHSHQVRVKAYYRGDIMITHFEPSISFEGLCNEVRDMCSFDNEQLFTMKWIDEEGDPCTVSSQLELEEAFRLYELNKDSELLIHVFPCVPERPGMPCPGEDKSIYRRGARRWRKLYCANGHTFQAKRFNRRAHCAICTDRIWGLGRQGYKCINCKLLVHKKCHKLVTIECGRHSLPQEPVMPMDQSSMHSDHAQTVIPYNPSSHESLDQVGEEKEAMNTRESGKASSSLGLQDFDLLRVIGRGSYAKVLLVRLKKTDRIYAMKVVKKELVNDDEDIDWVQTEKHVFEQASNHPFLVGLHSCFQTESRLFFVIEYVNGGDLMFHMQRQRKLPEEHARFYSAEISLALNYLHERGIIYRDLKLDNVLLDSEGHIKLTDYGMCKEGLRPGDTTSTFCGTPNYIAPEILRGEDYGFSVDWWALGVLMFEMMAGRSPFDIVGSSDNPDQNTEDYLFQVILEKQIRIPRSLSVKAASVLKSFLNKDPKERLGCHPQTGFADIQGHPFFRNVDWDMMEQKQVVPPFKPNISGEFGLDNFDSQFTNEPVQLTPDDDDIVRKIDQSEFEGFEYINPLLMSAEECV

Cc1cnn2ncc(-c3ccnc(N(C)C)n3)c2c1
remaining binding (binding; 1 µM): 81%

CN(C)c1ncnc(-c2ccc3nc(Nc4cc(CN5CCN(C(=O)CC(F)(F)F)CC5)ccn4)[nH]c3c2)c1Cl
remaining binding (cell-free assay; competition with immobilised ligand; 1 µM): 79%

O=C(c1ccc(Nc2ncc(Cl)c(-c3cc4ccccc4s3)n2)cc1)N1CCC(N2CCCC2)CC1
remaining binding (binding; competition with immobilised ligand; 1 µM): 72%

F[C@@H]1CCN(c2nccc(-c3cnn4ncccc34)n2)C1
remaining binding (binding; 1 µM): 100%

c1cncc(-c2cccc(Nc3nccc(NC4CCCCC4)n3)c2)c1
remaining binding (binding; competition with immobilised ligand; 10 µM): 78%

COc1cnc(Nc2cccc(S(N)(=O)=O)c2)nc1N1CCN(c2ccccc2)CC1
remaining binding (binding; competition with immobilised ligand; 1 µM): 95%

C[C@@H](c1ccc(-n2cnc3c(N)ncnc32)cc1)N1CCc2nn(C)c(Cc3ccccc3)c2C1=O
remaining binding (binding; competition with immobilised ligand; 0.1 µM): 82%

N#Cc1ccc(Nc2ccc3[nH]c(=O)[nH]c3c2)c(Cl)c1
remaining binding (cell-free assay; competition with immobilised ligand; 1 µM): 86%

C[C@H]1CCN(c2nccc(-c3cnn4ncccc34)n2)C1
remaining binding (binding; 1 µM): 59%

O=C1NC(c2ccccn2)Sc2ccccc21 (centres unmarked)
remaining binding (cell-free assay; competition with immobilised ligand; 1 µM): 72%

C=CC(=O)N1CCC(C(=O)NCC(=O)N2CCN(c3nc(-c4cnc(N)nc4C(F)F)nc(N4CCOCC4)n3)CC2)CC1
remaining binding (binding; competition with immobilised ligand; 1 µM): 95%

O=C(Nc1c[nH]nc1C(=O)NC1CCNCC1)c1cc(F)cc(F)c1
remaining binding (binding; competition with immobilised ligand; 1 µM): 84%

N[C@H]1CCN(c2nccc(-c3cnn4ncccc34)n2)C1
remaining binding (binding; 1 µM): 37%

O=C(c1ccc(Nc2ncc(Cl)c(-c3ccc(Cl)s3)n2)cc1)N1CCC(N2CCCC2)CC1
remaining binding (binding; competition with immobilised ligand; 1 µM): 98%

O=C(O)[C@H]1[C@H](Cn2nnc3ccccc3c2=O)CC[C@@H]1C(=O)c1ccc(OCCC2CCOCC2)cc1
remaining binding (cell-free assay; competition with immobilised ligand; 1 µM): 66%

Cc1cnc(Nc2ccc(C(=O)N3CCC(N4CCCC4)CC3)cc2)nc1-c1cc2ccccc2s1
remaining binding (binding; competition with immobilised ligand; 1 µM): 83%

CC(=O)N1CCC(c2ccc(C(=O)NC(=N)N)cc2C(F)(F)F)CC1
remaining binding (cell-free assay; competition with immobilised ligand; 1 µM): 100%

CN(C)c1nccc(-c2cnc3ncccn23)n1
remaining binding (binding; 1 µM): 72%

NS(=O)(=O)c1cc(NC(=O)C2(c3ccccc3Cl)CC2)ccc1Oc1cccc(Cl)c1
remaining binding (cell-free assay; competition with immobilised ligand; 1 µM): 98%

c1cnn2ncc(-c3ccnc(N4CCC45COC5)n3)c2c1
remaining binding (binding; 1 µM): 58%
